# Screening data from PubChem.
# TAAR1 antagonist – antagonists of human TAAR1; Q96RJ0; actives 1.5% (n = 360,000); inhibition, % at 3 µM; CHO RD-HGA16 TAAR1, Fluo-8 calcium fluorescence, antagonist; AID 624466;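 active means inhibition above a per-plate cutoff, the mean inhibition of test compounds on that plate plus 3 SD, cut at about 49% in these data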;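 further: 0% = DMSO plus EC80 beta-PEA response and 100% = DMSO alone without agonist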
# Target sequence (Q96RJ0 whole entry, looked up): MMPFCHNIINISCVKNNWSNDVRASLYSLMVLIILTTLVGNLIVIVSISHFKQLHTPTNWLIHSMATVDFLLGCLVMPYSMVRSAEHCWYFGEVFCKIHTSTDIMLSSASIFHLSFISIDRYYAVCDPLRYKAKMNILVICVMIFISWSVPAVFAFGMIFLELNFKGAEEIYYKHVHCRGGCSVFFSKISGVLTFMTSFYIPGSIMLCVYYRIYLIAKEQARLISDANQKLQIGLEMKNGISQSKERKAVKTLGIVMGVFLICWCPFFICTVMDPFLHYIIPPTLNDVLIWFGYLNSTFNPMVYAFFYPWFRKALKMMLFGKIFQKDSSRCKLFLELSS
#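 System: CHO RD-HGA16 cells bearing hTAAR1. Reagent: EC80 β-phenethylamine stimulus. Schedule: seeding 17-24 h prior, 75-min 37 °C, 30-min RT dye loading. Signal: Fluo-8 intracellular calcium dye fluorescence, real-time kinetic reads. Read-out: % inhibition from peak post-agonist over basal fluorescence ratio. Benchmarks: vehicle wells and EC80 agonist wells. Replicates: n of 1.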
# NS3 helicase inh – blocks Hepatitis C virus NS3 helicase unwinding. actives 0.56% (n = 290,000). NS3 helicase DNA unwinding, Cy5 molecular beacon fluorescence. inhibition, % at 10.9 µM;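 active means inhibition above the mean of all tested compounds plus 3 SD, set per campaign, cut at about 35% in these data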;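 further: 0% = DMSO wells and 100% = thioflavine S control wells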
#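 Material: hepatitis C virus NS3 helicase domain fragment enzyme; measured by: Cy5 fluorescence, 0 and 60 min reads; control set: DMSO and thioflavine S; incubation: 60 min unwinding reaction at 25 °C after ATP addition; read-out basis: % inhibition from 60/0 min fluorescence ratio, DMSO 0%, thioflavine S 100%; repeats: singlicate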
# core dimer inh – blocks dimerization of HCV core protein; TR-FRET GST/Flag-core106 dimerization, 1536-well; inhibition, % at 5 µM; actives 0.33% (n = 300,000); AID 1899;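 active means inhibition above the mean of all tested compounds plus 3 SD, set per screening campaign, cut at about 45% in these data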
#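 System: GST-tagged and Flag-tagged HCV core protein residues 1-106 / Input: core106 proteins, GST 13.5 nM and Flag 17 nM / Buffer or medium: KF-containing HEPES buffer, pH 7.45, DTT, CHAPS, BSA / Probe or stimulus: Eu-anti-GST and XL665-anti-Flag labelled anti-tag antibodies / Schedule: 4 h, 22.5 °C incubation / Technique: TR-FRET 671 and 617 nm emission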
# TAAR1 agonist – human TAAR1 agonism; Q96RJ0; CHO RD-HGA16 TAAR1, Fluo-8 calcium fluorescence; vehicle wells 0%, saturating PEA agonist 100%; activation, % at 3 µM; actives 0.99% (n = 360,000);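 active means activation above the mean activation of all test compounds in the run plus 3 SD, cut at about 38% in these data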
#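 System: CHO-derived RD-HGA16 cells with stable Gα16 and human TAAR1 / Times: 17-24 h plating, Fluo-8 75 min 37 °C, 30 min RT / Technique: calcium-sensitive Fluo-8 signal, excitation 470-495, emission 515-575 nm / Measure: % activation relative to PEA EC100 response / Benchmarks: DMSO and PEA EC100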
# rCAG RNA binder – r(CAG) repeat RNA binding; TO-PRO-1 dye displacement fluorescence; inhibition, % at 3 µM; actives 1.3% (n = 370,000);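 active means inhibition above the plate cutoff, the mean of all test compounds on that plate plus 3 SD, cut at about 35% in these data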;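 further: 0% = DMSO alone and 100% = 100 µM mitoxantrone as full dye displacement; higher means more dye released from RNA so lower well fluorescence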
# rCAG binder conf – r(CAG) RNA repeat binding, confirmation; shares compounds with rCAG RNA binder; TO-PRO-1 dye displacement fluorescence; inhibition, % at 3 µM; actives 70% (n = 4,300);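 active means inhibition above a per-plate cutoff, the mean inhibition of sample wells plus 3 SD, cut at about 35% in these data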;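 further: loss of TO-PRO-1 fluorescence as compound displaces dye from 1x1 AA loop RNA; 0% = DMSO only wells and 100% = 100 µM mitoxantrone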
# dCAG dye counter – counter-screen for rCAG RNA binders: DNA CAG dye complex inhibitors. shares compounds with rCAG RNA binder. d(CAG) DNA oligo TO-PRO-1 dye displacement, fluorescence. inhibition, % at 3 µM. actives 94% (n = 4,300);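 active means inhibition above its plate's cutoff, the mean test-well inhibition plus 3 SD, cut at about 4.8% in these data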;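 further: 0% = DNA dye mix with DMSO and 100% = 100 µM mitoxantrone; hits displace the dye from DNA and so lower well fluorescence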
# The depositor's hits bear a star; . = no result given. Rows were chosen to be rich in hits. Some 3.7% of all compounds tested hit in one or more screens of this group.
SMILES,TAAR1 antagonist,NS3 helicase inh,core dimer inh,TAAR1 agonist,rCAG RNA binder,rCAG binder conf,dCAG dye counter
O=C1CCCC2=C1C(c1ccncc1)c1c(nc(SCc3ccccc3Cl)[nH]c1=O)N2 (stereo not drawn),5,5,7,12,8,.,.
COc1ccc(S[C@]2(C(=O)N(C)C)CC(=O)N(c3ccsc3)[C@@H]2c2ccc(OC)cc2)cc1,.,.,.,.,2,.,.
O=C(Nc1ccc(O)c(-c2nc3ccccc3s2)c1)c1cc(=O)c2ccccc2o1,14,-4,-2,-1,3,.,.
COc1ccc(C(=O)Nc2ccccc2C(=O)Nc2ccccc2C(=O)O)cc1,-18,14,10,0,78*,77*,40*
CCc1nnc(N/N=C/c2cc(Br)c(O)cc2O)n1N,-15,3,-16,7,2,.,.
C[C@H](O)[C@@H]1CN2CCc3c([nH]c4c(-c5ccc6c(c5)OCO6)cccc34)[C@@H]2C[C@@H]1N(C)C(=O)c1ccco1,.,.,.,.,4,.,.
COc1cc(/C=C2/C(=O)NN(c3ccc(Cl)cc3)C2=O)cc(OC)c1O,18,32,-8,22,37*,13,4.5*
Cc1nn(-c2ccccc2)c(Cl)c1/C=N/NS(=O)(=O)c1ccc(Br)cc1,2,-6,11,-3,48*,42*,11*
COc1cc(/C=C2\CC/C(=C\c3cc(OC)c(OC)c(OC)c3)C2=O)cc(OC)c1OC,15,13,7,2,5,.,.
Cc1cc(C)c(S(=O)(=O)/N=C2\C=C(Nc3ccc(C(=O)O)cc3)C(=O)c3ccccc32)c(C)c1,20,-23,-1,6,85*,81*,50*
Cc1cc(C(=O)COC(=O)c2ccc(NC(=O)CC#N)cc2)c(C)n1C1CC1,-2,.,.,4,19,.,.
O=C(CSc1ncnc2scc(-c3ccccc3)c12)Nc1ccc(C(=O)O)cc1,-4,26,8,-2,35*,35*,10*
CC(C)c1c(C(=O)Nc2ccccc2)c(-c2ccccc2)c(-c2ccc(F)cc2)n1CC[C@@H](O)C[C@@H](O)CC(=O)O,-13,.,.,-1,37*,36*,9.9*
O=[N+]([O-])c1ccccc1CCO,-27,.,.,8,0,.,.
COC(=O)c1c(N2C(=O)Nc3ccccc3N2O)sc2c1CCCC2,-28,-7,12,1,40*,36*,8.4*
Cc1nn(CCc2nn[nH]n2)c2nc(C(F)(F)F)cc(C(F)(F)F)c12,-4,13,2,7,6,.,.
COc1ccc(CCNC(=O)CNS(=O)(=O)c2ccc(N(C)C)c([N+](=O)[O-])c2)cc1OC,-13,6,-9,4,3,.,.
O=C(CN1C(=O)/C(=C/c2ccco2)SC1=S)NC1CCS(=O)(=O)C1 (stereo not drawn),1,31,-4,0,48*,19,9.4*
CCOC(=O)c1ccc(-n2c(O)c(/C=N/NC(=O)C3COc4ccccc4O3)c3ccccc3c2=O)cc1 (stereo not drawn),19,10,10,5,75*,79*,42*
O=C(CSc1nc(-c2ccc(Cl)cc2)[nH]c(=O)n1)Nc1cccc(Cl)c1,-42,21,7,-1,57*,66*,30*
O=C(N/N=C/c1ccc(O)c([N+](=O)[O-])c1)C1CC1(c1ccccc1)c1ccccc1 (stereo not drawn),0,18,11,-2,50*,50*,19*
O=C(/C=C/c1ccccc1)NC(NC(=S)Nc1ccc(C(=O)O)cc1)C(Cl)(Cl)Cl (stereo not drawn),-3,20,19,3,65*,56*,14*
CCNc1ccc(Br)cc(C(=O)/C=C/c2ccc(Cl)cc2)c1=O,.,28,24,.,.,.,.
COC(=O)C1CN(Cc2ccc(OC)cc2)CCS(=O)(=O)N1Cc1cn(Cc2ccc(F)cc2)nn1 (stereo not drawn),.,.,.,.,0,.,.
CSc1ccc(C=NNc2ccc(S(=O)(=O)Nc3ccccc3C(=O)O)cc2[N+](=O)[O-])cc1,-2,.,.,0,17,.,.
SMILES,TAAR1 antagonist,NS3 helicase inh,core dimer inh,TAAR1 agonist,rCAG RNA binder,rCAG binder conf,dCAG dye counter
COc1ccc(NC(=O)CSc2nc(O)cc(=O)n2-c2ccccc2)cc1,-16,6,.,2,38*,14,7.5*
Cc1cccc(-n2ccc(=O)c(C(=O)Nc3ccc(S(=O)(=O)Nc4onc(C)c4C)cc3)n2)c1,-1,-3,-4,1,39*,43*,12*
COc1ccc(C(=O)CSc2nnc(-c3ccccc3)n2-c2ccc(Cl)cc2)cc1,.,.,.,.,8,.,.
O=C(NNc1nc2c(F)cccc2s1)c1cc(=O)c2ccccc2o1,-15,13,-1,2,58*,68*,24*
Cc1ccc(S(=O)(=O)N2[C@@H](c3ccc(Cl)cc3)C(C(=O)O)=C[C@H]2C(C)(C)C)cc1,8,.,.,-1,48*,42*,11*
CCOC(=O)CC[C@@]1(C(=O)OCC)C[C@@H](CC(=O)NCc2ccc(C)o2)C(=O)N2CCCC=C21,.,.,.,.,49*,2,1
Cc1ccc(NC(=O)CSc2nc(C)cc(=O)[nH]2)c(C)c1,.,.,.,.,1,.,.
Cc1cc(Nc2cccc(F)c2)cc(=O)n1-c1cccc(F)c1,-2,.,.,-2,3,.,.
O=C(C1CC1)N1CCC(c2nc(-c3ccc(S(=O)(=O)NCC4CCCO4)cc3)no2)CC1 (stereo not drawn),-1,-2,1,8,-4,.,.
COc1ccccc1NC(=S)N(CCCN(C)C)Cc1cc2cc3c(cc2[nH]c1=O)OCO3,-11,7,11,3,1,.,.
CC1(C(=O)NS(=O)(=O)Cc2cccc(Cl)c2)CCN1C(=O)C1(c2ccc(Cl)cc2)CCC1 (stereo not drawn),17,.,.,2,14,.,.
C=CCCC(=O)Nc1nc(C)c(-c2csc(Nc3ccc(Cl)cc3Cl)n2)s1,18,11,0,1,36*,23,13*
O=C(Nc1cc(Cl)ccc1F)C1CCCN1S(=O)(=O)c1cccc2cccnc12 (stereo not drawn),.,.,.,.,1,.,.
CCOC(=O)c1cc(OC(=O)c2cccc([N+](=O)[O-])c2)n(-c2ccccc2)n1,21,12,-1,1,35*,2,1
COC(=O)[C@]12C[C@H](CC(=O)NCC3CCCCC3)C(=O)N(Cc3ccc(Cl)cc3Cl)C1=C[C@H](C1CCCC1)O[C@@H]2C,.,.,.,.,11,.,.
COCCOC(=O)c1c(C)nc(SCC(=O)Nc2ccc(OC)cc2)c(C#N)c1-c1ccco1,-6,-5,3,4,2,.,.
COc1cccc(/C=C2\Oc3cc(OCC(=O)N4CCC[C@H]4C(=O)O)ccc3C2=O)c1,-15,9,5,3,37*,44*,13*
Cc1cc(S(=O)(=O)N2CCCC2)c(C)s1,4,4,1,14,5,.,.
